In ChEMBL document CHEMBL1157295, “Polyacylated oligosaccharides from medicinal Mexican morning glory species as antibacterials and inhibitors of multidrug resistance in Staphylococcus aureus” (2006):
≈ marks a conversion by molar mass, not a printed value.

What was measured:
Assay type in all cases: functional
[1] = test system: Staphylococcus aureus; assay: Antimicrobial activity against epidemic methicillin-resistant Staphylococcus aureus 15 by standard microdilution method
How it was run: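 Broth microdilution following NCCLS guidelines, at least in duplicate, against EMRSA-15 (mecA) precultured on nutrient agar. Medium was cation-adjusted Mueller-Hinton broth with 20 mg/L Ca2+ and 10 mg/L Mg2+. Inoculum was 5 × 10^5 cfu in 0.9% saline, set against a McFarland standard. Compounds were dissolved in DMSO (final ≤3.125% v/v) and tested at 1–512 µg/mL in 2-fold series. MIC was the lowest concentration with no visible growth.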

[2] = test system: Staphylococcus aureus; assay: Antimicrobial activity against Staphylococcus aureus ATCC 25923 by standard microdilution method
How it was run: (§1)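 Broth microdilution per NCCLS guidelines, at least in duplicate, in cation-adjusted Mueller-Hinton broth (20 mg/L Ca2+, 10 mg/L Mg2+). Strains were grown first on nutrient agar. Inoculum of 5 × 10^5 cfu was set in 0.9% saline against a McFarland standard. Compounds were dissolved in DMSO and given as 2-fold serial dilutions, final 1–512 µg/mL, with at most 3.125% v/v DMSO. MIC is the lowest concentration showing no visible growth.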

[3] = test system: Staphylococcus aureus; assay: Antimicrobial activity against TetK multidrug efflux pump possessing Staphylococcus aureus XU-212 by standard microdilution method; how it was run: as §1
[4] = test system: Staphylococcus aureus; assay: Antimicrobial activity against Staphylococcus aureus ATCC 6538
[5] = test system: Mycobacterium tuberculosis; assay: Antimicrobial activity against Mycobacterium tuberculosis

Compound	MIC [1] [µg/mL]	MIC [2] [µg/mL]	MIC [3] [µg/mL]	MIC [4] [µg/mL]	MIC [5] [µg/mL]
CCn1cc(C(=O)O)c(=O)c2cc(F)c(N3CCNCC3)cc21 [NORFLOXACIN]	0.5 (≈ 1.57 µM)	2 (≈ 6.26 µM)	16 (≈ 50.1 µM)		
C/C=C(\C)C(=O)O[C@H]1[C@H](O)[C@@H](O)[C@H](O[C@@H]2[C@H]3OC(=O)CCCCCCCCC[C@H](CCCCC)O[C@@H]4O[C@H](C)[C@@H](O)[C@H](O)[C@H]4O[C@@H]4O[C@H](CO)[C@@H](OC(=O)[C@H](C)[C@@H](C)O)[C@H](O)[C@H]4O[C@H](O[C@H]2C)[C@@H]3OC(=O)[C@@H](C)CC)O[C@@H]1C [ORIZABIN IX]	256 (≈ 228 µM)	> 512	> 512		
C/C=C(\C)C(=O)O[C@H]1[C@H](O)[C@@H](O)[C@H](O[C@@H]2[C@H]3OC(=O)CCCCCCCCC[C@H](CCCCC)O[C@@H]4O[C@H](C)[C@@H](O)[C@H](O)[C@H]4O[C@@H]4O[C@H](COC(=O)[C@@H](C)[C@H](C)O)[C@@H](O)[C@H](O)[C@H]4O[C@H](O[C@H]2C)[C@@H]3OC(=O)C(C)C)O[C@@H]1C [ORIZABIN XIII]	8 (≈ 7.22 µM)	8 (≈ 7.22 µM)	32 (≈ 28.9 µM)		
C/C=C(\C)C(=O)O[C@H]1[C@H](O)[C@@H](O)[C@H](O[C@@H]2[C@H]3OC(=O)CCCCCCCCC[C@H](CCCCC)O[C@@H]4O[C@H](C)[C@@H](O)[C@H](O)[C@H]4O[C@@H]4O[C@H](COC(=O)[C@H](C)[C@@H](C)O)[C@@H](O)[C@H](O)[C@H]4O[C@H](O[C@H]2C)[C@@H]3OC(=O)C(C)C)O[C@@H]1C [ORIZABIN XII]	512 (≈ 462 µM)	> 512	> 512		
C/C=C(\C)C(=O)O[C@H]1[C@H](O)[C@@H](O)[C@H](O[C@@H]2[C@H]3OC(=O)CCCCCCCCC[C@H](CCCCC)O[C@@H]4O[C@H](C)[C@@H](O)[C@H](O)[C@H]4O[C@@H]4O[C@H](COC(=O)[C@@H](C)CC)[C@@H](O)[C@H](O)[C@H]4O[C@H](O[C@H]2C)[C@@H]3OC(=O)[C@H](C)[C@@H](C)O)O[C@@H]1C [ORIZABIN XIV]	8 (≈ 7.13 µM)	16 (≈ 14.3 µM)	64 (≈ 57.1 µM)		
CCCCC[C@H]1CCCCCCCCCC(=O)O[C@@H]2[C@@H](O[C@@H]3O[C@H](C)[C@@H](OC(=O)[C@@H](C)CC)[C@H](O)[C@H]3O)[C@H](C)O[C@@H](O[C@H]3[C@H](O[C@H]4[C@H](O1)O[C@H](C)[C@@H](O)[C@@H]4O)O[C@H](COC(=O)[C@@H](C)CC)[C@@H](O)[C@@H]3O)[C@@H]2OC(=O)[C@@H](C)[C@H](C)O [ORIZABIN XIX]	256 (≈ 228 µM)	128 (≈ 114 µM)	512 (≈ 456 µM)		
C/C=C(\C)C(=O)O[C@H]1[C@H](O)[C@@H](O)[C@H](O[C@@H]2[C@H]3OC(=O)CCCCCCCCC[C@H](CCCCC)O[C@@H]4O[C@H](C)[C@@H](O)[C@H](O)[C@H]4O[C@@H]4O[C@H](COC(=O)C(C)C)[C@@H](O)[C@H](O)[C@H]4O[C@H](O[C@H]2C)[C@@H]3OC(=O)[C@@H](C)[C@H](C)O)O[C@@H]1C [ORIZABIN XI]	4 (≈ 3.61 µM)	16 (≈ 14.4 µM)	32 (≈ 28.9 µM)		
CCCCC[C@H]1CCCCCCCCCC(=O)O[C@@H]2[C@@H](O[C@@H]3O[C@H](C)[C@@H](OC(=O)[C@@H](C)CC)[C@H](O)[C@H]3O)[C@H](C)O[C@@H](O[C@H]3[C@H](O[C@H]4[C@H](O1)O[C@H](C)[C@@H](O)[C@@H]4O)O[C@H](COC(=O)[C@@H](C)CC)[C@@H](O)[C@@H]3O)[C@@H]2OC(=O)[C@H](C)[C@@H](C)O [ORIZABIN XVIII]	64 (≈ 57 µM)	32 (≈ 28.5 µM)	64 (≈ 57 µM)		
C/C=C(\C)C(=O)O[C@H]1[C@H](O)[C@@H](O)[C@H](O[C@@H]2[C@H]3OC(=O)CCCCCCCCC[C@H](CCCCC)O[C@@H]4O[C@H](C)[C@@H](O)[C@H](O)[C@H]4O[C@@H]4O[C@H](COC(=O)[C@@H](C)[C@H](C)O)[C@@H](O)[C@H](O)[C@H]4O[C@H](O[C@H]2C)[C@@H]3OC(=O)[C@@H](C)CC)O[C@@H]1C [ORIZABIN XVII]	8 (≈ 7.13 µM)	8 (≈ 7.13 µM)	32 (≈ 28.5 µM)		
C/C=C(\C)C(=O)O[C@H]1[C@H](O)[C@@H](O)[C@H](O[C@@H]2[C@H]3OC(=O)CCCCCCCCC[C@H](CCCCC)O[C@@H]4O[C@H](C)[C@@H](O)[C@H](O)[C@H]4O[C@@H]4O[C@H](COC(=O)[C@H](C)[C@@H](C)O)[C@@H](O)[C@H](O)[C@H]4O[C@H](O[C@H]2C)[C@@H]3OC(=O)[C@@H](C)CC)O[C@@H]1C [ORIZABIN XVI]	8 (≈ 7.13 µM)	8 (≈ 7.13 µM)	128 (≈ 114 µM)		
C/C=C(\C)C(=O)O[C@H]1[C@H](O)[C@@H](O)[C@H](O[C@@H]2[C@H]3OC(=O)CCCCCCCCC[C@H](CCCCC)O[C@@H]4O[C@H](C)[C@@H](O)[C@H](O)[C@H]4O[C@@H]4O[C@H](COC(=O)[C@@H](C)CC)[C@@H](O)[C@H](O)[C@H]4O[C@H](O[C@H]2C)[C@@H]3OC(=O)[C@@H](C)[C@H](C)O)O[C@@H]1C [ORIZABIN XV]	16 (≈ 14.3 µM)	128 (≈ 114 µM)	512 (≈ 457 µM)		
CCCCC[C@H]1CCCCCCCCCC(=O)O[C@@H]2[C@@H](O[C@@H]3O[C@H](C)[C@@H](OC(=O)[C@@H](C)CC)[C@H](O)[C@H]3O)[C@H](C)O[C@@H](O[C@H]3[C@H](O[C@H]4[C@H](O1)O[C@H](C)[C@@H](O)[C@@H]4O)O[C@H](COC(=O)[C@@H](C)[C@H](C)O)[C@@H](O)[C@@H]3O)[C@@H]2OC(=O)[C@@H](C)CC [ORIZABIN XXI]	16 (≈ 14.2 µM)	8 (≈ 7.12 µM)	64 (≈ 57 µM)		
CCCCC[C@H]1CCCCCCCCCC(=O)O[C@@H]2[C@@H](O[C@@H]3O[C@H](C)[C@@H](OC(=O)[C@@H](C)CC)[C@H](O)[C@H]3O)[C@H](C)O[C@@H](O[C@H]3[C@H](O[C@H]4[C@H](O1)O[C@H](C)[C@@H](O)[C@@H]4O)O[C@H](COC(=O)[C@H](C)[C@@H](C)O)[C@@H](O)[C@@H]3O)[C@@H]2OC(=O)[C@@H](C)CC [ORIZABIN XX]	32 (≈ 28.5 µM)	64 (≈ 57 µM)	> 512		
C/C=C(\C)C(=O)O[C@H]1[C@H](O)[C@@H](O)[C@H](O[C@@H]2[C@H]3OC(=O)CCCCCCCCC[C@H](CCCCC)O[C@@H]4O[C@H](C)[C@@H](O)[C@H](O)[C@H]4O[C@@H]4O[C@H](COC(=O)C(C)C)[C@@H](O)[C@H](O)[C@H]4O[C@H](O[C@H]2C)[C@@H]3OC(=O)[C@H](C)[C@@H](C)O)O[C@@H]1C [ORIZABIN X]	4 (≈ 3.61 µM)	16 (≈ 14.4 µM)	32 (≈ 28.9 µM)		
CCCCC[C@H]1CCCCCCCCCC(=O)O[C@@H]2[C@@H](O[C@@H]3O[C@H](C)[C@@H](O)[C@H](O)[C@H]3O)[C@H](C)O[C@@H](O[C@H]3[C@H](O[C@H]4[C@H](O1)O[C@H](C)[C@@H](O)[C@@H]4O)O[C@H](CO)[C@@H](O)[C@@H]3O)[C@@H]2OC(=O)[C@@H](C)CC [SCAMMONIN II]	128 (≈ 136 µM)	256 (≈ 273 µM)	512 (≈ 545 µM)		
C/C=C(\C)C(=O)O[C@H]1[C@H](O)[C@@H](O)[C@H](O[C@@H]2[C@H]3OC(=O)CCCCCCCCC[C@H](CCCCC)O[C@@H]4O[C@H](C)[C@@H](O)[C@H](O)[C@H]4O[C@@H]4O[C@H](CO)[C@@H](O)[C@H](O)[C@H]4O[C@H](O[C@H]2C)[C@@H]3OC(=O)[C@@H](C)CC)O[C@@H]1C [SCAMMONIN I]	32 (≈ 31.3 µM)	32 (≈ 31.3 µM)	128 (≈ 125 µM)		
CN(C)[C@@H]1C(O)=C(C(N)=O)C(=O)[C@@]2(O)C(O)=C3C(=O)c4c(O)cccc4[C@@](C)(O)[C@H]3C[C@@H]12 [TETRACYCLINE]	0.15 (≈ 0.338 µM)	0.08 (≈ 0.18 µM)	64 (≈ 144 µM)		
CCCCC[C@H]1CCCCCCCCCC(=O)O[C@H]2[C@H](O)[C@@H](CO)O[C@@H](O[C@H]3[C@H](O1)O[C@H](C)[C@H](O)[C@@H]3O)[C@@H]2O[C@@H]1O[C@@H](C)[C@H](OC(=O)[C@@H](C)CC)[C@@H](O[C@@H]2O[C@@H](C)[C@H](O)[C@@H](O)[C@H]2O)[C@H]1OC(=O)[C@@H](C)CC [TRICOLORIN A]	4 (≈ 3.91 µM)	16 (≈ 15.6 µM)	8 (≈ 7.82 µM)	1 (≈ 0.977 µM)	16 (≈ 15.6 µM)
CCCCC[C@H]1CCCCCCCCCC(=O)O[C@H]2[C@H](O[C@H]3[C@H](O[C@H]4[C@H](O1)O[C@H](C)[C@H](O)[C@@H]4O)O[C@H](CO)[C@@H](O)[C@@H]3O)O[C@H](C)[C@@H](O)[C@@H]2O [TRICOLORIN F]	> 512	> 512	> 512		
CCCCC[C@H](CCCCCCCCCC(=O)OC[C@H]1O[C@H]2O[C@H]3[C@H](O[C@@H](CCCCC)CCCCCCCCCC(=O)O[C@H]4[C@H](O[C@@H]2[C@@H](O)[C@@H]1O)O[C@H](C)[C@@H](O)[C@@H]4O)O[C@H](C)[C@H](O)[C@@H]3O)O[C@@H]1O[C@H](C)[C@H](O)[C@H](O)[C@H]1O[C@@H]1O[C@H](CO)[C@@H](O)[C@H](O)[C@H]1O[C@@H]1O[C@H](C)[C@@H](O)[C@H](O)[C@H]1O [TRICOLORIN J]	> 256	> 256	> 256		
